# From ChEMBL document CHEMBL1147187, “Design and synthesis of new potent dipeptidyl peptidase IV inhibitors with enhanced ex vivo duration” (Bioorg Med Chem, 2007)
# Active and inactive are the calls of the source. The rule behind the calls is not given here.
# What was measured:
# [1] = biological target: Dipeptidyl peptidase 4 (Rattus norvegicus) (UniProt P14740); assay: Ex vivo inhibition of DPP4 in Sprague-Dawley rat plasma at 1 mg/kg, po after 6 hrs; format: organism-based; set-up: dose 1 mg/kg
# Summary of the method: (§1)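 Male SD rats, 6–7 weeks old, fasted at least 8 h, given a single oral dose of 1 mg/kg in 0.5% methyl cellulose. Jugular vein blood taken before dosing and serially to 10 h (12 h in the species comparison). Plasma mixed with substrate (50 µL of 60 µM Gly-Pro-AMC). Initial fluorescence rate over 15 min at 37 °C; % inhibition is relative to basal activity.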
# [2] = biological target: Dipeptidyl peptidase 4 (Rattus norvegicus) (UniProt P14740); assay: Ex vivo inhibition of DPP4 in Sprague-Dawley rats plasma at 1 mg/kg, po after 10 hrs; format: organism-based; set-up: dose 1 mg/kg; summary of the method: as §1
# [3] = biological target: Dipeptidyl peptidase 4 (Rattus norvegicus) (UniProt P14740); assay: Ex vivo inhibition of DPP4 in Sprague-Dawley rats plasma at 1 mg/kg, po after 12 hrs; format: organism-based; set-up: dose 1 mg/kg; summary of the method: as §1
# Canis familiaris = assay: Ex vivo inhibition of DPP4 in Beagle dog at 1 mg/kg, po after 12 hrs; format: functional; conditions: Canis lupus familiaris
# Summary of the method: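 Male beagle dogs (11–15 kg) and male cynomolgus monkeys (3.5–6 kg), fasted 8 h, given a single oral dose of 1 mg/kg in 0.5% methyl cellulose. Femoral vein blood taken before dosing and at 12 h. Plasma DPP-IV activity measured as the initial rate of Gly-Pro-AMC cleavage (fluorescence, ex 355/em 460 nm, 37 °C); % inhibition is relative to basal activity.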
# Cynomolgus monkey = assay: animal or person; conditions: Macaca fascicularis, po, 12 h, read-out: Inhibition
# Rattus norvegicus [4] = assay: Suppression of glucose level in Sprague-Dawley rats at 1 mg/kg, po administered 30 mins prior to glucose by glucose tolerance test; format: functional, organism-based; set-up: dose 1 mg/kg
# Summary of the method: (§2)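 Male SD rats (364–473 g), fasted at least 20 h, given vehicle (0.5% methyl cellulose) or 1 mg/kg orally at −0.5 h. Oral glucose 1 g/kg given at 0, 6 and 12 h. Tail-vein blood collected into heparinized tubes from −0.08 h to 14 h. Plasma glucose measured by glucose oxidase–peroxidase dye method.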
# Rattus norvegicus [5] = assay: Suppression of glucose level in Sprague-Dawley rats at 1 mg/kg, po administered 30 mins prior to glucose by glucose tolerance test after 6 hrs; format: functional, organism-based; set-up: dose 1 mg/kg; summary of the method: as §2
# Rattus norvegicus [6] = assay: Suppression of glucose level in Sprague-Dawley rats at 1 mg/kg, po administered 30 mins prior to glucose by glucose tolerance test after 12 hrs; format: functional, organism-based; set-up: dose 1 mg/kg; summary of the method: as §2
# [7] = Stability in Tris buffer at pH 7.4 after 24 hrs; format: physicochemical; conditions: read-out: Stability
# Summary of the method: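 Remaining percentage measured after incubation in 100 mM Tris buffer, pH 7.4, at room temperature for 24 h.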
# Dipeptidyl peptidase 4 (Rattus norvegicus), sequence (P14740 whole entry, looked up): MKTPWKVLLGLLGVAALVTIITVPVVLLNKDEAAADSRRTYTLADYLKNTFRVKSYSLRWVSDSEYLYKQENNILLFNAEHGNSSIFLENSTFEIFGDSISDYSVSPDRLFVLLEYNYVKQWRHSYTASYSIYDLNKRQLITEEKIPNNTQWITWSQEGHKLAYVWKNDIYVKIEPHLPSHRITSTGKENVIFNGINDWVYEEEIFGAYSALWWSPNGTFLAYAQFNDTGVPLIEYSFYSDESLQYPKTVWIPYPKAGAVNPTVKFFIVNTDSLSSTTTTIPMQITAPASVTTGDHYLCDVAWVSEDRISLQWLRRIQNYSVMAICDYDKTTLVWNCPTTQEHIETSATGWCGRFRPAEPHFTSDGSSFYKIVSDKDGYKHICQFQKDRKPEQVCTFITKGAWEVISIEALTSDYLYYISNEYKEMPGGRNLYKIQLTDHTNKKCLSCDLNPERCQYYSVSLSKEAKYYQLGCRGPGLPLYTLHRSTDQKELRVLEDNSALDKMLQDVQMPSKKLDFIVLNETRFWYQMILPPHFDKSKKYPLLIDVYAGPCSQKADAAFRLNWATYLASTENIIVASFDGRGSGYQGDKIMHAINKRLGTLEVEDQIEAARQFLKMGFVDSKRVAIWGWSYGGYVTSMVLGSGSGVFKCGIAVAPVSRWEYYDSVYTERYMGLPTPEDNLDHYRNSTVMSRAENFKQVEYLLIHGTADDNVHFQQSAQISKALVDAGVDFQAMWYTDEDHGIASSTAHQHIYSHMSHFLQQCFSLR
inhibition [1],inhibition [2],SMILES,other results
58%,–,N#C[C@@H]1CCCN1C(=O)[C@@H]1C[C@H](CC(=O)O)CN1,–
58%,–,CN(C)C(=O)CC[C@@H]1CN[C@H](C(=O)N2CCC[C@H]2C#N)C1,–
85%,40%,N#C[C@@H]1CCCN1C(=O)[C@@H]1C[C@H](C(=O)N2CCCC2)CN1,–
60%,19%,CCNC(=O)[C@@H]1CN[C@H](C(=O)N2CCC[C@H]2C#N)C1,–
77%,46%,N#C[C@@H]1CCCN1C(=O)[C@@H]1C[C@H](C(=O)N2CCC2)CN1,–
64%,–,N#C[C@@H]1CCCN1C(=O)[C@@H]1C[C@H](CO)CN1,–
50%,–,CCC[C@@H]1CN[C@H](C(=O)N2CCC[C@H]2C#N)C1,–
71%,34%,CCN(C)C(=O)[C@@H]1CN[C@H](C(=O)N2CCC[C@H]2C#N)C1,–
43%,–,CCN(CC)C(=O)[C@@H]1CN[C@H](C(=O)N2CCC[C@H]2C#N)C1,–
64%,–,N#C[C@@H]1CCCN1C(=O)[C@@H]1C[C@H](CCO)CN1,–
75%,28%,CNC(=O)[C@@H]1CN[C@H](C(=O)N2CCC[C@H]2C#N)C1,–
38%,–,C=CC[C@@H]1CN[C@H](C(=O)N2CCC[C@H]2C#N)C1,–
84%,50%,N#C[C@@H]1CCCN1C(=O)[C@@H]1C[C@H](C(=O)N2CCCCC2)CN1,–
59%,21%,CCCNC(=O)[C@@H]1CN[C@H](C(=O)N2CCC[C@H]2C#N)C1,–
47%,20%,N#C[C@@H]1CCCN1C(=O)[C@@H]1C[C@H](C(N)=O)CN1,–
66%,–,CN(C)C(=O)C[C@@H]1CN[C@H](C(=O)N2CCC[C@H]2C#N)C1,–
76%,52%,CN(C)C(=O)[C@@H]1CN[C@H](C(=O)N2CCC[C@H]2C#N)C1,inhibition [3]: 24%; inhibition in vivo at 1 mg/kg (Canis familiaris): 45%; remaining at 24 h [7]: 52%; inhibition in vivo at 1 mg/kg (Cynomolgus monkey): 44%

# The remaining lines, values behind:
SMILES,inhibition [1],inhibition [2],other results
C[C@@H]1N[C@H](C(=O)N2CCC[C@H]2C#N)C[C@@H]1C(=O)N1CCCCC1,91%,81%,–
C[C@@H]1N[C@H](C(=O)N2CCC[C@H]2C#N)C[C@@H]1C(=O)N1CCC1,94%,88%,–
C[C@@H]1N[C@H](C(=O)N2CCC[C@H]2C#N)C[C@@H]1C(=O)N1Cc2ccccc2C1,86%,77%,inhibition [3]: 71%; inhibition in vivo at 1 mg/kg (Canis familiaris): 16%
C[C@@H]1N[C@H](C(=O)N2CCC[C@H]2C#N)C[C@@H]1C(=O)N1CCOCC1,94%,85%,inhibition in vivo at 1 mg/kg (Canis familiaris): 98%; inhibition in vivo at 1 mg/kg (Cynomolgus monkey): 90%
C[C@@H]1N[C@H](C(=O)N2CCC[C@H]2C#N)C[C@@H]1C(=O)N1CCCC1,94%,88%,inhibition [3]: 82%; inhibition in vivo at 1 mg/kg (Canis familiaris): 95%; inhibition in vivo at 1 mg/kg (Cynomolgus monkey): 95%
C[C@@H]1N[C@H](C(=O)N2CCC[C@H]2C#N)C[C@@H]1C(=O)N1CCSCC1,92%,85%,–
N#C[C@@H]1CCCN1C(=O)[C@@H]1C[C@H](C(=O)N2CCOCC2)CN1,73%,44%,–
CCN(C)C(=O)[C@H]1C[C@@H](C(=O)N2CCC[C@H]2C#N)N[C@H]1C,92%,79%,inhibition [3]: 74%; inhibition in vivo at 1 mg/kg (Canis familiaris): 89%; inhibition in vivo at 1 mg/kg (Cynomolgus monkey): 95%
N#C[C@@H]1CCCN1C(=O)[C@@H]1C[C@H](C(=O)N2CCSCC2)CN1,72%,19%,–
C[C@@H]1N[C@H](C(=O)N2CCC[C@H]2C#N)C[C@@H]1C(=O)N(C)C,95%,84%,inhibition [3]: 81%; inhibition in vivo at 1 mg/kg (Canis familiaris): 98%; Activity (Rattus norvegicus [4]): Active; Activity (Rattus norvegicus [5]): Active; Activity (Rattus norvegicus [6]): Active; remaining at 24 h [7]: 92%; inhibition in vivo at 1 mg/kg (Cynomolgus monkey): 93%
N#C[C@@H]1CCCN1C(=O)[C@@H]1C[C@H](C(=O)N2CCCCCC2)CN1,68%,–,–
N#C[C@@H]1CCCN1C(=O)[C@@H]1C[C@H](C(=O)N2CCCCCCC2)CN1,63%,–,–
N#C[C@@H]1CCCN1C(=O)[C@@H]1CCCN1,20%,–,–
